These results are taken from ChEMBL document CHEMBL4513216, “Probing the Open Global Health Chemical Diversity Library for Multistage-Active Starting Points for Next-Generation Antimalarials” (ACS Infect Dis, 2020).

A short description of the data set: Toxicity liver stage against HepG2, at 10uM. The format is cell-based. Also noted: test concentration 10 uM, cell line HepG2-A16-CD81EGFP. The conditions noted are these: human, HepG2-A16-CD81EGFP cells; read-out: INHIBITION
The procedure, abridged: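 Uninfected HepG2-A16-CD81EGFP cells, 3 × 10^3 per well, 1536-well, plated on prespotted compound at 10 μM final, parasite-free screening media added to match infected plates; puromycin 10 μM positive, DMSO 0.5% negative; run in parallel with 48 h PbLuc assay at 37 °C, 5% CO2; viability by CellTiter-Glo luminescence, normalized to controls.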
`CC(C)(C)c1coc([C@@H]2COCCN2Cc2csnn2)n1`: the cytotoxicity at 10 µM was 3.33%.

With `Cc1cc(Cc2ccc(S(=O)(=O)N3CCCC3)cc2)c(=O)[nH]n1`, the cytotoxicity at 10 µM is 6.47%.

For the molecule `N#Cc1nc(COc2ccc3c(c2)OCO3)oc1N1CCCCCC1`, the cytotoxicity at 10 µM was -34.6%.

For the molecule `CCN(CC)CCSc1nnc(N2CCN(c3ccccc3)CC2)s1`, the cytotoxicity at 10 µM is -21.9%.

Regarding `CCOC(=O)CN1CCC2(CCCN(CCOc3ccccc3)C2)C1` (configuration not stated), the cytotoxicity at 10 µM is -2.63%.

Turning to `O=C([C@H]1CCCO1)N1CC[C@@H](O)[C@@H]1Cc1ccccc1`, the cytotoxicity at 10 µM came to 1.41%.

As for `c1ccc(O[C@@H]2CC[C@H]3[C@H]2OCCN3Cc2ccsc2)nc1`, the cytotoxicity at 10 µM amounted to 1.24%.

Regarding `Cc1oncc1C(=O)N1CC[C@H]2[C@H]1CCN2Cc1ccccn1`, the cytotoxicity at 10 µM is 6.15%.

Take `CNc1nc2c(s1)C(c1ccccc1Cl)CC(=O)N2` (configuration not stated): the cytotoxicity at 10 µM was determined as 2.82%.

On to `Cc1c(C(=O)N2CCN(C)CC2)n(C)c2ccc(Cl)cc12`, for which the cytotoxicity at 10 µM was -2.46%.

As for `COC(=O)c1cc(C2CC2)nc2c(Cl)cnn12`, the cytotoxicity at 10 µM stood at 14.7%.

Regarding `Cc1noc(C2CCN(C(=O)c3cccs3)CC2)n1`, the cytotoxicity at 10 µM is -1.22%.

For `COC(=O)CCn1ccc(=O)c2ccccc21`, the cytotoxicity at 10 µM was -6.84%.

Regarding `CCCC(=O)NCCc1cc(NC)nc(-c2ccccn2)n1`, the cytotoxicity at 10 µM was 1.12%.

Consider `COc1ccccc1CN1CCCC(Cc2nccnc2N)C1` (configuration not stated), for which the cytotoxicity at 10 µM is -3.81%.

Regarding `CCC(=O)N1CCC(c2ncncc2C)CC1`, the cytotoxicity at 10 µM was -11.5%.

For `Cc1cc(CC2COCCN(CCc3ccccc3)C2)ncn1` (configuration not stated), the cytotoxicity at 10 µM stood at 2.04%.

With `c1ccc(N2CCN(Cc3cnc(C4CCCCO4)nc3)CC2)cc1` (configuration not stated), the cytotoxicity at 10 µM was 0.59%.

With `Cc1n[nH]cc1C(=O)N1CCCC(n2nnc3cc(F)ccc32)C1` (configuration not stated), the cytotoxicity at 10 µM is -2.91%.

Regarding `CN1CC(=O)N(C2CCC2)Cc2c(NC3CCNCC3)ncnc21`, the cytotoxicity at 10 µM came to 8.77%.

Turning to `CC(C)NC(=O)N1CCCCCC1C1CCN(c2ncccn2)CC1` (configuration not stated), the cytotoxicity at 10 µM was -23.2%.

With `Cc1cc(N(C)C)nc(N2CCn3c(nnc3C3CC3)C2)n1`, the cytotoxicity at 10 µM is 0.485%.

`CC(NS(=O)(=O)CC1(C#N)CCCC1)c1cccc(-n2cccn2)c1` (configuration not stated): the cytotoxicity at 10 µM amounted to 3.15%.

Consider `FC(F)(F)Oc1cccc(CNCc2ccc(-n3cncn3)nc2)c1`, for which the cytotoxicity at 10 µM amounted to 20.3%.

As for `CS(=O)(=O)CCn1ccc(NC(=O)Cc2ccccc2F)n1`, the cytotoxicity at 10 µM amounted to 3.73%.

For `CC(O)CN(C(=O)NC1CCN(CC2CCCCC2)CC1)C(C)C` (configuration not stated), the cytotoxicity at 10 µM worked out at 7.46%.

With `Cc1ccc(C(=O)Nc2ccccc2N2CCCC2)n1C`, the cytotoxicity at 10 µM turned out to be 5.55%.

Turning to `COCc1nc(C(=O)NS(=O)(=O)c2ccc(F)c(F)c2)cs1`, the cytotoxicity at 10 µM is 7.97%.

Regarding `CC(C)(C)C(=O)NCCC(=O)NS(=O)(=O)c1cccnc1`, the cytotoxicity at 10 µM was -3.15%.

With `CN(CCOc1ccc(F)cc1)S(=O)(=O)c1cnn(C)c1`, the cytotoxicity at 10 µM is -3.23%.

Take `O=C1c2ccccc2C(=O)N1CC(O)Cn1nc(-c2cccs2)oc1=O` (configuration not stated): the cytotoxicity at 10 µM is -14.5%.

For `COc1ncnc(N)c1CNCCOc1ccccc1Cl`, the cytotoxicity at 10 µM came out at 6.24%.

For the molecule `COCCCN(C)S(=O)(=O)c1ccc(C(F)(F)F)cc1C#N`, the cytotoxicity at 10 µM is -4.55%.

In the case of `CC(C)c1nnc2n1CCN(C(C)c1nnc(-c3cccs3)o1)C2` (configuration not stated), the cytotoxicity at 10 µM turned out to be 7.8%.

As for `CCS(=O)(=O)CCN(C)Cc1cc(C)ccc1OC`, the cytotoxicity at 10 µM is -51.5%.

On to `CSc1ccc(OCCN2CCNC(=O)CC2)cc1`, for which the cytotoxicity at 10 µM was found to be 5.59%.

For the molecule `COc1ccccc1CN(Cc1nc(Cc2ccccc2)no1)C1CC1`, the cytotoxicity at 10 µM is 9.54%.

Turning to `O=C(c1ccc2c(c1)[nH]c(=O)n2C1CCCC1)N1CCC1`, the cytotoxicity at 10 µM is -46.4%.

In the case of `Cn1cc(CCCN2CCN(C(=O)c3cccc(O)c3)CC2)cn1`, the cytotoxicity at 10 µM is -46.1%.

For `CC(C)(C)C(O)CN1CCN(CC(=O)NCC(F)(F)F)CC1` (configuration not stated), the cytotoxicity at 10 µM was -10.2%.

`CC(O)(CNc1ccccn1)c1ccccc1` (configuration not stated): the cytotoxicity at 10 µM is -44.3%.

Take `CCCS(=O)(=O)N1CCC(NC(=O)c2ccc(Cl)s2)CC1`: the cytotoxicity at 10 µM amounted to 22.4%.

In the case of `Cn1cc(N2CCC(NC(=O)c3c(F)cccc3F)C2=O)cn1` (configuration not stated), the cytotoxicity at 10 µM came to 2.5%.

As for `CCn1cnnc1C1CCN(C(=O)c2cnc3ccccc3n2)CC1`, the cytotoxicity at 10 µM was -8.59%.

`CC(=O)NCc1nnn2c1CN(c1ncc(C)cn1)CCC2`: the cytotoxicity at 10 µM was -102%.

Take `CN(CCCc1cnn(C)c1)c1nccc(-c2cc(C(=O)O)ccn2)n1`: the cytotoxicity at 10 µM is -3.29%.

Take `CCCN1CCN(C(=O)c2cccc(C)n2)[C@H]2CS(=O)(=O)C[C@H]21`: the cytotoxicity at 10 µM came out at 2.13%.

In the case of `C=C(C)COc1ccc(C(=O)NCCn2c(C)cc(C)nc2=O)cc1`, the cytotoxicity at 10 µM was -4.83%.

For the molecule `CC1(C)CNC(=O)c2nc(C3CCN(C(=O)C4CC4)CC3)[nH]c2C1`, the cytotoxicity at 10 µM was 2.26%.

Regarding `CCOCc1nc(-c2cccc(OC)c2OC)n(C2CCN(C)CC2)n1`, the cytotoxicity at 10 µM is -1.76%.

On to `CC(C1CCN(Cc2c(Cl)ccc(O)c2Cl)CC1)N1CCN(C)CC1` (configuration not stated), for which the cytotoxicity at 10 µM is -12%.

For `Cc1cnn(CC2CCN(c3cc(C(C)C)nc4ccnn34)CC2)c1`, the cytotoxicity at 10 µM was -10.5%.

`O=S(=O)(N1CCOCC1)N1CCCCC1CCc1ccc(O)cc1` (configuration not stated): the cytotoxicity at 10 µM was -4.44%.

On to `N#Cc1cccc(OC23CCCN(CC2)C3)c1` (configuration not stated), for which the cytotoxicity at 10 µM was found to be 1.73%.

As for `Cc1cccc2[nH]c(-c3cn(C4CCNCC4)nn3)nc12`, the cytotoxicity at 10 µM was -6.47%.

On to `CN(C)CC(=O)N1CCc2cccc(S(=O)(=O)N3CCOCC3)c2C1`, for which the cytotoxicity at 10 µM turned out to be 6.8%.

`CCCN1CCCC2(CCN(Cc3cncn3C3CCCC3)C2)C1=O` (configuration not stated): the cytotoxicity at 10 µM is -13%.

In the case of `CCCN1CCCC2(CCN(S(=O)(=O)c3cc(C)nn3CC)C2)C1=O` (configuration not stated), the cytotoxicity at 10 µM came to 4.82%.

Consider `O=C(NCc1cn2c(n1)SCC2)c1cn(CCN2CCCCC2)nn1`, for which the cytotoxicity at 10 µM was -3.69%.

Take `CCc1cc(N2CCC(NCCc3ccc(C)o3)CC2)nc(C)n1`: the cytotoxicity at 10 µM is -0.554%.

Consider `CC(C)N1CCCC(C(=O)N2CCN(c3cccc(C(=O)O)c3)CC2)C1` (configuration not stated), for which the cytotoxicity at 10 µM came to 9.45%.

In the case of `CC1=C(C(=O)NCc2cccnc2-n2cnc3ccccc32)OCCO1`, the cytotoxicity at 10 µM was -2%.

`O=c1[nH]nc(CNCc2ccc(OC34CCCN(CC3)C4)cc2)[nH]1` (configuration not stated): the cytotoxicity at 10 µM is -2.83%.

As to `CN(CCO)Cc1nnc(C2CCN(C(=O)c3ccccc3)CC2)n1C`, the cytotoxicity at 10 µM is 1.93%.

Consider `CCCc1ccc(CN2CCC3(CCC(=O)N(C)CC3)CC2)o1`, for which the cytotoxicity at 10 µM is -4.35%.

Consider `CC(=O)N1CCN(Cc2ccc(C(F)(F)F)c(F)c2)CC(O)C1` (configuration not stated), for which the cytotoxicity at 10 µM is -2.2%.

Take `COc1nc2c(cc1C(=O)N1C[C@H](N)C[C@H]1C(=O)NC(C)C)CCC2`: the cytotoxicity at 10 µM was -9.49%.

Regarding `CC(C(=O)NCc1ccc(N2CCNC(=O)C2)cc1)c1cccs1` (configuration not stated), the cytotoxicity at 10 µM is -4.43%.

With `Cc1cc(C(=O)N2CCCC2)ccc1NCc1nc(CC(C)C)no1`, the cytotoxicity at 10 µM was -4.09%.

Turning to `O=C(NCCc1ccc(Cl)s1)NCc1nnc2n1CCCC2`, the cytotoxicity at 10 µM was -2.45%.

Take `Cn1ccnc1CN1CCCN(C(=O)c2ccc3[nH]cnc3c2)CC1`: the cytotoxicity at 10 µM is -0.565%.

Take `Cc1cnn(CC2CN(c3ccc(C#N)cn3)CCO2)c1` (configuration not stated): the cytotoxicity at 10 µM is -1.26%.

As to `O=C(CS(=O)(=O)Cc1cc(Cl)c2c(c1)OCO2)N1CCCC1`, the cytotoxicity at 10 µM was -8.91%.

For the molecule `Cc1nc(C)c(CC(=O)Nc2nc(C)c(C)s2)c(=O)[nH]1`, the cytotoxicity at 10 µM is -6.28%.

For the molecule `Cc1noc(C)c1C(C)C(=O)N1CCCN(Cc2cscn2)CC1` (configuration not stated), the cytotoxicity at 10 µM is -4.28%.

Turning to `Cc1cc(C)n(CC2CCCN2C(=O)c2ccc3ccccc3n2)n1` (configuration not stated), the cytotoxicity at 10 µM is -2.53%.

Regarding `Cc1cc(C)n(CC2CCCN2C(=O)c2cccnc2N(C)C)n1` (configuration not stated), the cytotoxicity at 10 µM was -3.56%.

For the molecule `Cc1nnc(CN2CCN(CCOc3ccccc3C#N)CC2)n1C`, the cytotoxicity at 10 µM is -5.8%.

On to `O=C(NCc1cc[nH]n1)N1CCCCC(N2CCCC2)C1` (configuration not stated), for which the cytotoxicity at 10 µM is -11.5%.

Regarding `COc1cccc(CCNC(=O)CN2CCCC2c2noc(C)n2)c1` (configuration not stated), the cytotoxicity at 10 µM is -0.489%.

As for `CC(NC(=O)CCC(=O)c1cccs1)c1nnc2n1CCCCC2` (configuration not stated), the cytotoxicity at 10 µM is -7.76%.

For the molecule `COCC(C)NC(=O)c1cc(Br)c2c(c1)OCCO2` (configuration not stated), the cytotoxicity at 10 µM was 3.54%.

Regarding `CCc1ncncc1C(=O)N1CCOC(c2nc(C)n[nH]2)C1` (configuration not stated), the cytotoxicity at 10 µM turned out to be 0.842%.

Regarding `COCCN(Cc1nc2c(cnn2C)c(=O)[nH]1)Cc1ccco1`, the cytotoxicity at 10 µM is -5.04%.

Turning to `Cc1nnc(CN2CCN(CC(O)c3cccc(F)c3)CC2)n1C` (configuration not stated), the cytotoxicity at 10 µM was -1.92%.

`Cc1nc(CN2CCOC(Cn3cncn3)C2)nc2ccccc12` (configuration not stated): the cytotoxicity at 10 µM is -0.241%.

With `Cc1nc2c(c(C)c1CC(=O)Nc1cccc(C#N)c1)c(=O)[nH]n2C`, the cytotoxicity at 10 µM was 3.99%.

On to `O=C(C1CCCCC1)N1CC2(CCNCC2)C1`, for which the cytotoxicity at 10 µM was -8.58%.

As for `CCOC(=O)N1CC2(CCNCC2)c2cc(Cl)ccc21`, the cytotoxicity at 10 µM is -0.449%.

In the case of `CN(C)CCN1CCOCC2(CCCN(C(=O)c3ccccc3)C2)C1` (configuration not stated), the cytotoxicity at 10 µM turned out to be 5.31%.

Regarding `Cc1ccc(CN2CCCC3(CCCC(=O)N3)C2)s1` (configuration not stated), the cytotoxicity at 10 µM was -0.361%.

`c1ccc(CN2CCCC3(CCN(Cc4cccs4)C3)C2)nc1` (configuration not stated): the cytotoxicity at 10 µM is -8.75%.

`Cn1cnc(S(=O)(=O)N2CC3(CCN(Cc4ccncc4)C3)C2)c1`: the cytotoxicity at 10 µM was -113%.

For the molecule `Cn1nnc2c1CCN(Cc1ccccn1)C2COCc1ccccc1` (configuration not stated), the cytotoxicity at 10 µM is -117%.

For `CC[C@@H]1N(Cc2ccc(F)cc2)CCC[C@]12CCC(=O)N2C`, the cytotoxicity at 10 µM amounted to 9.42%.

`CO[C@@H]1CCN(Cc2ccccn2)[C@@H]2CN(Cc3ccco3)C[C@@H]21`: the cytotoxicity at 10 µM was 6.73%.

Take `CS(=O)(=O)N1C[C@@H]2CC[C@H]1CN(Cc1ccncc1)C2`: the cytotoxicity at 10 µM was -2.34%.
